This note sets out measurements from ChEMBL document CHEMBL4190234, “Design, synthesis and anticancer activity of new monastrol analogues bearing 1,3,4-oxadiazole moiety” (Eur J Med Chem, 2017).

Usually IC50 stands for the midpoint of a concentration-inhibition curve. Higher therefore signals weaker potency in that assay.

For experiment [1], the system named is MOLT-4. The experiment is described as follows: Potency index, ratio of monastrol IC50 to compound IC50 for human MOLT4 cells. It counts as functional.
In experiment [2] the test system is MOLT-4. The experiment can be described thus: Growth inhibition of human MOLT4 cells incubated for 24 hrs by MTT assay. It counts as functional, cell-based. Particulars: MOLT-4, 24 h. (In general: Formazan colour is commonly taken as a measure of viable cells.)
For experiment [3], the system named is HL-60(TB). The experiment can be described thus: Potency index, ratio of monastrol IC50 to compound IC50 for human HL-60(TB) cells. It counts as functional.
The subject of experiment [4] is MOLT-4. The experiment can be described thus: Cell cycle arrest in human MOLT4 cells assessed as accumulation of apoptotic cells in pre-G phase at 0.16 uM after 24 hrs by propidium iodide staining based flow cytometry (reference value: 0.88%). It counts as functional. In outline:
(§1)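 MOLT-4 cells (1×10^6) exposed 24 h to 0.160 or 0.430 μM test agent, DMSO (0.002%) control; trypsinized, washed in ice-cold PBS, fixed in ice-cold 70% ethanol ≥2 h at 4°C, washed, stained with propidium iodide DNA kit; cell cycle distribution (pre-G, G0/G1, S, G2/M) by flow cytometry.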
For orientation: Flow cytometry measures light scatter and fluorescence of single cells or particles in a stream.

For experiment [5], the system named is MOLT-4. The experiment can be described thus: Induction of apoptosis in human MOLT4 cells assessed as early apoptotic cells at 0.16 uM after 24 hrs by Annexin V-FITC/propidium iodide staining based flow cytometry (reference value: 0.53%). It counts as functional.
In experiment [6] the test system is MOLT-4. The experiment can be described thus: Induction of apoptosis in human MOLT4 cells assessed as live cells at 0.16 uM after 24 hrs by Annexin V-FITC/propidium iodide staining based flow cytometry (reference value: 99.12%). It counts as functional.
The subject of experiment [7] is MOLT-4. The experiment can be described thus: Induction of apoptosis in human MOLT4 cells assessed as increase in apoptotic cells at 0.16 uM after 24 hrs by Annexin V-FITC/propidium iodide staining based flow cytometry relative to control. It counts as functional.
For experiment [8], the system named is MOLT-4. The experiment can be described thus: Cell cycle arrest in human MOLT4 cells assessed as accumulation at S phase at 0.16 uM after 24 hrs by propidium iodide staining based flow cytometry (reference value: 20.55%). It counts as functional. Put shortly:
as §1

The test system of experiment [9] is MOLT-4. The experiment can be described thus: Induction of apoptosis in human MOLT4 cells assessed as necrotic cells at 0.16 uM after 24 hrs by Annexin V-FITC/propidium iodide staining based flow cytometry (reference value: 0.11%). It counts as functional.
Experiment [10] deals with MOLT-4. The experiment is described as follows: Induction of apoptosis in human MOLT4 cells assessed as late apoptotic cells at 0.16 uM after 24 hrs by Annexin V-FITC/propidium iodide staining based flow cytometry (reference value: 0.24%). It counts as functional.
The test system of experiment [11] is MOLT-4. The experiment can be described thus: Cell cycle arrest in human MOLT4 cells assessed as accumulation at G2/M phase at 0.16 uM after 24 hrs by propidium iodide staining based flow cytometry (reference value: 4.35%). It counts as functional. Put shortly: as §1
Experiment [12] relates to MOLT-4. The experiment is described as follows: Cell cycle arrest in human MOLT4 cells assessed as accumulation at G0/G1 phase at 0.16 uM after 24 hrs by propidium iodide staining based flow cytometry (reference value: 74.22%). It counts as functional. In outline:
as §1

In experiment [13] the test system is HL-60(TB). The experiment can be described thus: Induction of apoptosis in human HL-60(TB) cells assessed as late apoptotic cells at 0.112 uM after 24 hrs by Annexin V-FITC/propidium iodide staining based flow cytometry (reference value: 0.39%). It counts as functional.
Experiment [14] deals with HL-60(TB). The experiment is described as follows: Cell cycle arrest in human HL-60(TB) cells assessed as accumulation at S phase at 0.112 uM after 24 hrs by propidium iodide staining based flow cytometry (reference value: 22.84%). It counts as functional.
The subject of experiment [15] is HL-60(TB). The experiment is described as follows: Induction of apoptosis in human HL-60(TB) cells assessed as increase in apoptotic cells at 0.112 uM after 24 hrs by Annexin V-FITC/propidium iodide staining based flow cytometry relative to control. It counts as functional.
The subject of experiment [16] is HL-60(TB). The experiment can be described thus: Induction of apoptosis in human HL-60(TB) cells assessed as live cells at 0.112 uM after 24 hrs by Annexin V-FITC/propidium iodide staining based flow cytometry (reference value: 98.57%). It counts as functional.
The test system of experiment [17] is HL-60(TB). The experiment can be described thus: Induction of apoptosis in human HL-60(TB) cells assessed as necrotic cells at 0.112 uM after 24 hrs by Annexin V-FITC/propidium iodide staining based flow cytometry (reference value: 0.2%). It counts as functional.
Experiment [18] has as its system HL-60(TB). The experiment can be described thus: Induction of apoptosis in human HL-60(TB) cells assessed as early apoptotic cells at 0.112 uM after 24 hrs by Annexin V-FITC/propidium iodide staining based flow cytometry (reference value: 0.84%). It counts as functional.
Experiment [19] concerns HL-60(TB). The experiment can be described thus: Cell cycle arrest in human HL-60(TB) cells assessed as accumulation at G2/M phase at 0.112 uM after 24 hrs by propidium iodide staining based flow cytometry (reference value: 7.29%). It counts as functional.
Experiment [20] relates to HL-60(TB). The experiment can be described thus: Cell cycle arrest in human HL-60(TB) cells assessed as accumulation of apoptotic cells in pre-G phase at 0.112 uM after 24 hrs by propidium iodide staining based flow cytometry (reference value: 1.44%). It counts as functional.
The test system of experiment [21] is HL-60(TB). The experiment is described as follows: Cell cycle arrest in human HL-60(TB) cells assessed as accumulation at G0/G1 phase at 0.112 uM after 24 hrs by propidium iodide staining based flow cytometry (reference value: 68.43%). It counts as functional.

Structures are written as SMILES.

In the case of `CCOC(=O)C1=C(C)NC(SCc2nnc(-c3ccc(Cl)cc3)o2)=NC1c1ccc(Br)cc1` (stereo unspecified), the “Ratio IC50” value in the experiment with MOLT-4 [1] is reported as 3. Besides, half-maximal inhibition in the experiment on MOLT-4 [2] (IC50) required 86 nM.

On to `CCOC(=O)C1=C(C)NC(SCc2nnc(-c3ccc(Cl)cc3)o2)=NC1c1ccc(Cl)cc1` (stereo unspecified), for which the “Ratio IC50” value with HL-60(TB) [3] amounted to 1.5. Moreover, the IC50 in the experiment on MOLT-4 [2] is 623 nM.

With `CCOC(=O)C1=C(C)NC(SCc2nnc(-c3ccc(Cl)cc3)o2)=NC1c1ccc(Cl)cc1Cl` (stereo unspecified), the Activity is recorded as 17.83% in the experiment with MOLT-4 [4]; 10.48% in the experiment on MOLT-4 [5]; 82.17% in the experiment with MOLT-4 [6]; 17.04% with MOLT-4 [8]; 1.46% in the experiment on MOLT-4 [9]; 5.89% with MOLT-4 [10]. Further, the Activity with MOLT-4 [11] was found to be 26.61%; with MOLT-4 [12], 38.52%. Moreover, the “Ratio IC50” value in the experiment with MOLT-4 [1] is 3. Moreover, in the experiment on MOLT-4 [7], the “fold change (FC)” value was found to be 21. Further, the IC50 with MOLT-4 [2] is 80 nM.

Turning to `CCOC(=O)C1=C(C)NC(SCc2nnc(-c3ccc(Cl)cc3)o2)=NC1c1cccc(Cl)c1` (stereo unspecified), the “Ratio IC50” value in the experiment on HL-60(TB) [3] is reported as 2.5. The Activity in the experiment with HL-60(TB) [13] was found to be 6.67%; in the experiment on HL-60(TB) [14] it was 27.59%; in the experiment on HL-60(TB) [16], 75.28%; in the experiment with HL-60(TB) [17], 1.36%; with HL-60(TB) [18], 17.09%; with HL-60(TB) [19] it was 14.81%. Further, the Activity in the experiment with HL-60(TB) [20] turned out to be 24.72%; in the experiment with HL-60(TB) [21], 32.88%. In the experiment on HL-60(TB) [15], the “fold change (FC)” value came to 19.3. The same compound gave an IC50 in the experiment with MOLT-4 [2] of 1790 nM.
